In ChEMBL document CHEMBL2086252, “Syntheses and evaluation of anticonvulsant activity of novel branched alkyl carbamates” (J Med Chem, 2012):
Activity calls are given as the source filed them. The rule behind the calls is not given here.

Tests used:
Mus musculus [1] = assay: Anticonvulsant activity in albino CF1 mouse assessed as protection against maximal electroshock-induced seizures at 100 mg/kg, ip after 0.5 hrs; assay type: functional, organism-based; set-up: dose 100 mg/kg
Method in brief: (§1)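 Mice dosed ip at 30, 100 or 300 mg/kg, then tested 0.5 h and 4 h after administration in the MES or scMet test. Protection was recorded as animals protected over animals tested. Neurotoxicity was recorded as motor impairment or sedation, as animals affected over animals tested.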

Rattus norvegicus [2] = assay: Anticonvulsant activity in Sprague-Dawley albino rat assessed as protection against maximal electroshock-induced seizures at 100 mg/kg, po after 4 hrs; assay type: functional, organism-based; set-up: dose 100 mg/kg
Method in brief: (§2)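 Rats dosed orally. Anti-MES protection was scored as animals protected over animals tested at each time after dosing. Neurotoxicity was scored as motor impairment or sedation, as animals affected over animals tested.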

Rattus norvegicus [3] = assay: Neurotoxicity in pilocarpine-induced status epilepticus Sprague-Dawley albino rat model assessed as minimal motor impairment at 100 mg/kg, ip after 0.5 hrs by rotarod test; assay type: toxicity, organism-based; set-up: dose 100 mg/kg, route intraperitoneal; conditions: in vivo
Mus musculus [4] = assay: Neurotoxicity in albino CF1 mouse assessed as minimal motor impairment at 300 mg/kg, ip after 0.5 hrs by rotarod test; assay type: toxicity, organism-based; set-up: dose 300 mg/kg, route intraperitoneal; conditions: in vivo; method in brief: as §1
Rattus norvegicus [5] = assay: Neurotoxicity in pilocarpine-induced status epilepticus Sprague-Dawley albino rat model assessed as minimal motor impairment at 300 mg/kg, ip after 0.25 hr by rotarod test; assay type: toxicity, organism-based; set-up: dose 300 mg/kg, route intraperitoneal; conditions: in vivo
Method in brief: (§3)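 Rat pilocarpine status epilepticus model: test carbamate given at 0 or 30 min after the first observed Racine stage 3 motor seizure, which marks SE onset. Neurotoxicity was scored within the same model.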

[6] = Neurotoxicity in po dosed Sprague-Dawley albino rat assessed as minimal motor impairment by rotarod test; assay type: toxicity, organism-based; conditions: in vivo
Method in brief: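 Rats dosed orally; 4 rats per time point after dosing. Neurotoxicity was scored as motor impairment or sedation and reported as number of animals affected over number tested.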

Mus musculus [7] = assay: Neurotoxicity in albino CF1 mouse assessed as minimal motor impairment at 300 mg/kg, ip after 4 hrs by rotarod test; assay type: toxicity, organism-based; set-up: dose 300 mg/kg, route intraperitoneal; conditions: in vivo; method in brief: as §1
Mus musculus [8] = assay: Anticonvulsant activity in albino CF1 mouse assessed as protection against maximal electroshock-induced seizures at 300 mg/kg, ip after 0.5 hrs; assay type: functional, organism-based; set-up: dose 300 mg/kg; method in brief: as §1
Rattus norvegicus [9] = assay: Neurotoxicity in pilocarpine-induced status epilepticus Sprague-Dawley albino rat model assessed as minimal motor impairment at 100 mg/kg, ip after 4 hrs by rotarod test; assay type: toxicity, organism-based; set-up: dose 100 mg/kg, route intraperitoneal; conditions: in vivo
Rattus norvegicus [10] = assay: Neurotoxicity in pilocarpine-induced status epilepticus Sprague-Dawley albino rat model assessed as minimal motor impairment at 100 mg/kg, ip after 1 hr by rotarod test; assay type: toxicity, organism-based; set-up: dose 100 mg/kg, route intraperitoneal; conditions: in vivo
Rattus norvegicus [11] = assay: Anticonvulsant activity in Sprague-Dawley albino rat assessed as protection against maximal electroshock-induced seizures at 30 mg/kg, po after 4 hrs; assay type: functional, organism-based; set-up: dose 30 mg/kg; method in brief: as §2
Rattus norvegicus [12] = assay: Protective index, ratio of TD50 for po dosed Sprague-Dawley albino rat by rotarod test to ED50 for po dosed Sprague-Dawley albino rat by maximal electroshock seizures test; assay type: functional
Method in brief: (§4)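 Protective index calculated as TD50/ED50, with TD50 and ED50 taken from the same species and dosing route.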

Rattus norvegicus [13] = assay: Neurotoxicity in Sprague-Dawley albino rat assessed as minimal motor impairment at 30 mg/kg, po by rotarod test; assay type: toxicity, organism-based; set-up: dose 30 mg/kg, route oral; conditions: in vivo; method in brief: as §2
Mus musculus [14] = assay: Neurotoxicity in albino CF1 mouse assessed as minimal motor impairment at 30 mg/kg, ip after 4 hrs by rotarod test; assay type: toxicity, organism-based; set-up: dose 30 mg/kg, route intraperitoneal; conditions: in vivo; method in brief: as §1
Rattus norvegicus [15] = assay: Anticonvulsant activity in po dosed Sprague-Dawley albino rat assessed as protection against subcutaneous metrazol-induced seizures; assay type: functional
Method in brief: (§5)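 Quantitative testing: rats dosed orally or ip in MES and scMet tests, and mice dosed ip, including the 6 Hz (32 mA) psychomotor seizure test. ED50 and TD50 were reported in mg/kg with ranges in parentheses. Protective index was calculated as TD50/ED50.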

Mus musculus [16] = assay: Neurotoxicity in albino CF1 mouse assessed as minimal motor impairment at 100 mg/kg, ip after 4 hrs by rotarod test; assay type: toxicity, organism-based; set-up: dose 100 mg/kg, route intraperitoneal; conditions: in vivo; method in brief: as §1
Rattus norvegicus [17] = assay: Neurotoxicity in pilocarpine-induced status epilepticus Sprague-Dawley albino rat model assessed as minimal motor impairment at 300 mg/kg, ip after 2 hrs by rotarod test; assay type: toxicity, organism-based; set-up: dose 300 mg/kg, route intraperitoneal; conditions: in vivo; method in brief: as §3
Mus musculus [18] = assay: Anticonvulsant activity in albino CF1 mouse assessed as protection against subcutaneous metrazol-induced seizures at 30 mg/kg, ip after 0.5 hrs; assay type: functional, organism-based; set-up: dose 30 mg/kg; method in brief: as §1
Rattus norvegicus [19] = assay: Protective index, ratio of TD50 for po dosed Sprague-Dawley albino rat by rotarod test to ED50 for po dosed Sprague-Dawley albino rat by subcutaneous metrazol seizures test; assay type: functional; method in brief: as §4
Mus musculus [20] = assay: Anticonvulsant activity in albino CF1 mouse assessed as protection against subcutaneous metrazol-induced seizures at 100 mg/kg, ip after 4 hrs; assay type: functional, organism-based; set-up: dose 100 mg/kg; method in brief: as §1
Mus musculus [21] = assay: Neurotoxicity in albino CF1 mouse assessed as minimal motor impairment at 30 mg/kg, ip after 0.5 hrs by rotarod test; assay type: toxicity, organism-based; set-up: dose 30 mg/kg, route intraperitoneal; conditions: in vivo; method in brief: as §1
Rattus norvegicus [22] = assay: Neurotoxicity in pilocarpine-induced status epilepticus Sprague-Dawley albino rat model assessed as minimal motor impairment at 100 mg/kg, ip after 2 hrs by rotarod test; assay type: toxicity, organism-based; set-up: dose 100 mg/kg, route intraperitoneal; conditions: in vivo
Rattus norvegicus [23] = assay: Anticonvulsant activity in Sprague-Dawley albino rat assessed as protection against maximal electroshock-induced seizures at 100 mg/kg, po after 30 mins; assay type: functional, organism-based; set-up: dose 100 mg/kg; method in brief: as §2
Mus musculus [24] = assay: Anticonvulsant activity in albino CF1 mouse assessed as protection against subcutaneous metrazol-induced seizures at 300 mg/kg, ip after 0.5 hrs; assay type: functional, organism-based; set-up: dose 300 mg/kg; method in brief: as §1
Rattus norvegicus [25] = assay: Anticonvulsant activity in po dosed Sprague-Dawley albino rat assessed as protection against maximal electroshock-induced seizures; assay type: functional; method in brief: as §5
Rattus norvegicus [26] = assay: Anticonvulsant activity in Sprague-Dawley albino rat assessed as protection against maximal electroshock-induced seizures at 30 mg/kg, po after 30 mins; assay type: functional, organism-based; set-up: dose 30 mg/kg; method in brief: as §2
Rattus norvegicus [27] = assay: Neurotoxicity in pilocarpine-induced status epilepticus Sprague-Dawley albino rat model assessed as minimal motor impairment at 300 mg/kg, ip after 1 hr by rotarod test; assay type: toxicity, organism-based; set-up: dose 300 mg/kg, route intraperitoneal; conditions: in vivo; method in brief: as §3
Rattus norvegicus [28] = assay: Neurotoxicity in pilocarpine-induced status epilepticus Sprague-Dawley albino rat model assessed as minimal motor impairment at 300 mg/kg, ip after 0.5 hrs by rotarod test; assay type: toxicity, organism-based; set-up: dose 300 mg/kg, route intraperitoneal; conditions: in vivo; method in brief: as §3
Mus musculus [29] = assay: Anticonvulsant activity in albino CF1 mouse assessed as protection against maximal electroshock-induced seizures at 30 mg/kg, ip after 4 hrs; assay type: functional, organism-based; set-up: dose 30 mg/kg; method in brief: as §1
Mus musculus [30] = assay: Anticonvulsant activity in albino CF1 mouse assessed as protection against maximal electroshock-induced seizures at 100 mg/kg, ip after 4 hrs; assay type: functional, organism-based; set-up: dose 100 mg/kg; method in brief: as §1
Rattus norvegicus [31] = assay: Anticonvulsant activity in Sprague-Dawley albino rat assessed as protection against maximal electroshock-induced seizures at 30 mg/kg, po after 2 hrs; assay type: functional, organism-based; set-up: dose 30 mg/kg; method in brief: as §2
Mus musculus [32] = assay: Anticonvulsant activity in albino CF1 mouse assessed as protection against maximal electroshock-induced seizures at 300 mg/kg, ip after 4 hrs; assay type: functional, organism-based; set-up: dose 300 mg/kg; method in brief: as §1
Mus musculus [33] = assay: Anticonvulsant activity in albino CF1 mouse assessed as protection against maximal electroshock-induced seizures at 30 mg/kg, ip after 0.5 hrs; assay type: functional, organism-based; set-up: dose 30 mg/kg; method in brief: as §1
Mus musculus [34] = assay: Anticonvulsant activity in albino CF1 mouse assessed as protection against subcutaneous metrazol-induced seizures at 100 mg/kg, ip after 0.5 hrs; assay type: functional, organism-based; set-up: dose 100 mg/kg; method in brief: as §1
Mus musculus [35] = assay: Anticonvulsant activity in albino CF1 mouse assessed as protection against subcutaneous metrazol-induced seizures at 300 mg/kg, ip after 4 hrs; assay type: functional, organism-based; set-up: dose 300 mg/kg; method in brief: as §1
Rattus norvegicus [36] = assay: Neurotoxicity in pilocarpine-induced status epilepticus Sprague-Dawley albino rat model assessed as minimal motor impairment at 300 mg/kg, ip after 4 hrs by rotarod test; assay type: toxicity, organism-based; set-up: dose 300 mg/kg, route intraperitoneal; conditions: in vivo; method in brief: as §3
Mus musculus [37] = assay: Anticonvulsant activity in albino CF1 mouse assessed as protection against subcutaneous metrazol-induced seizures at 30 mg/kg, ip after 4 hrs; assay type: functional, organism-based; set-up: dose 30 mg/kg; method in brief: as §1
Rattus norvegicus [38] = assay: Anticonvulsant activity in Sprague-Dawley albino rat assessed as protection against maximal electroshock-induced seizures at 30 mg/kg, po after 1 hr; assay type: functional, organism-based; set-up: dose 30 mg/kg; method in brief: as §2
Rattus norvegicus [39] = assay: Neurotoxicity in Sprague-Dawley albino rat assessed as minimal motor impairment at 100 mg/kg, po by rotarod test; assay type: toxicity, organism-based; set-up: dose 100 mg/kg, route oral; conditions: in vivo; method in brief: as §2
Rattus norvegicus [40] = assay: Anticonvulsant activity in Sprague-Dawley albino rat assessed as protection against maximal electroshock-induced seizures at 30 mg/kg, po after 15 mins; assay type: functional, organism-based; set-up: dose 30 mg/kg; method in brief: as §2

Question: With `CCCC(CCC)COC(N)=O` as the compound, how does the Activity (Mus musculus [1]) read?
Answer: Active

Question: What about the Activity (Rattus norvegicus [2]) of the same compound?
Answer: inactive

Question: What about the Activity (Rattus norvegicus [3]) of the same compound?
Answer: Non-toxic

Question: What about the Activity (Mus musculus [4]) of the same compound?
Answer: Toxic

Question: And the Activity (Rattus norvegicus [5])?
Answer: Toxic

Question: And the TD50 [6]?
Answer: > 500 mg/kg

Question: And the Activity (Mus musculus [7])?
Answer: Toxic

Question: And the Activity (Mus musculus [8])?
Answer: Active

Question: And the Activity (Rattus norvegicus [9])?
Answer: Non-toxic

Question: What about the Activity (Rattus norvegicus [10]) of the same compound?
Answer: Non-toxic

Question: And the Activity (Rattus norvegicus [11])?
Answer: inactive

Question: What about the “Ratio TD50/ED50” value (Rattus norvegicus [12]) of the same compound?
Answer: >14

Question: And the Activity (Rattus norvegicus [13])?
Answer: Non-toxic

Question: What about the Activity (Mus musculus [14]) of the same compound?
Answer: Non-toxic

Question: What about the ED50 (Rattus norvegicus [15]) of the same compound?
Answer: > 125 mg/kg

Question: What about the Activity (Mus musculus [16]) of the same compound?
Answer: Non-toxic

Question: And the Activity (Rattus norvegicus [17])?
Answer: Toxic

Question: What about the Activity (Mus musculus [18]) of the same compound?
Answer: inactive

Question: And the “Ratio TD50/ED50” value (Rattus norvegicus [19])?
Answer: >4

Question: What about the Activity (Mus musculus [20]) of the same compound?
Answer: inactive

Question: What about the Activity (Mus musculus [21]) of the same compound?
Answer: Non-toxic

Question: And the Activity (Rattus norvegicus [22])?
Answer: Non-toxic

Question: And the Activity (Rattus norvegicus [23])?
Answer: Active

Question: And the Activity (Mus musculus [24])?
Answer: Active

Question: And the ED50 (Rattus norvegicus [25])?
Answer: 35 mg/kg

Question: What about the Activity (Rattus norvegicus [26]) of the same compound?
Answer: inactive

Question: What about the Activity (Rattus norvegicus [27]) of the same compound?
Answer: Toxic

Question: What about the Activity (Rattus norvegicus [28]) of the same compound?
Answer: Toxic

Question: And the Activity (Mus musculus [29])?
Answer: inactive

Question: What about the Activity (Mus musculus [30]) of the same compound?
Answer: inactive

Question: And the Activity (Rattus norvegicus [31])?
Answer: inactive

Question: What about the Activity (Mus musculus [32]) of the same compound?
Answer: Active

Question: What about the Activity (Mus musculus [33]) of the same compound?
Answer: inactive

Question: What about the Activity (Mus musculus [34]) of the same compound?
Answer: inactive

Question: What about the Activity (Mus musculus [35]) of the same compound?
Answer: Active

Question: What about the Activity (Rattus norvegicus [36]) of the same compound?
Answer: Toxic

Question: What about the Activity (Mus musculus [37]) of the same compound?
Answer: inactive

Question: What about the Activity (Rattus norvegicus [38]) of the same compound?
Answer: inactive

Question: What about the Activity (Rattus norvegicus [39]) of the same compound?
Answer: Non-toxic

Question: What about the Activity (Rattus norvegicus [40]) of the same compound?
Answer: inactive
